Reference: ChEMBL document CHEMBL1926614, “Substituted thiazoles V. synthesis and antitumor activity of novel thiazolo[2,3-b]quinazoline and pyrido[4,3-d]thiazolo[3,2-a]pyrimidine analogues” (2012)

Key:
Assay type in all cases: functional
UACC-257 = experiment: Growth inhibition of human UACC257 cells at 10 uM after 48 hrs by coulter counting; conditions: UACC-257, 48 h, read-out: GI
Outline: (§1)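 Single-dose screen in the NCI 60 human tumor cell line panel (nine subpanels). Compounds dissolved in DMSO and diluted in phosphate buffered saline, keeping final DMSO below 1%. Added in duplicate wells to cells at 6 × 10⁴ cells/ml. Controls held PBS and DMSO at matching dilutions. Incubated at 37 °C, humidified, 5% CO₂. Reported as percent growth of treated cells.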

UACC-62 = experiment: Growth inhibition of human UACC62 cells at 10 uM after 48 hrs by coulter counting; conditions: UACC-62, 48 h, read-out: GI; outline: as §1
SF-539 = experiment: Growth inhibition of human SF539 cells at 10 uM after 48 hrs by coulter counting; conditions: SF-539, 48 h, read-out: GI
Outline: (§2)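 Single-dose primary screen across the full NCI 60-cell-line panel. Stocks were made in DMSO and diluted in PBS to a final DMSO below 1%. Cultures at 6 × 10⁴ cells/ml were run in duplicate wells alongside PBS/DMSO vehicle controls at 37 °C in humidified 5% CO₂. Data were expressed as percent growth of treated cells.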

CCRF-CEM = experiment: Growth inhibition of human CCRF-CEM cells at 10 uM after 48 hrs by coulter counting; conditions: read-out: GI; outline: as §2
HL-60(TB) = experiment: Growth inhibition of human HL-60(TB) cells at 10 uM after 48 hrs by coulter counting; conditions: HL-60, 48 h, read-out: GI
Outline: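 Test compound was dissolved in DMSO and diluted in phosphate-buffered saline to a final DMSO level below 1%. Dilutions were plated in duplicate with cell culture at 6 × 10⁴ cells/ml. Vehicle controls held PBS and DMSO at matching dilutions. Incubation was at 37 °C, humidified, under 5% CO₂. Data were reported as percent growth of treated cells.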

K562 = experiment: Growth inhibition of human K562 cells at 10 uM after 48 hrs by coulter counting; conditions: K562, 48 h, read-out: GI; outline: as §2
MOLT-4 = experiment: Growth inhibition of human MOLT4 cells at 10 uM after 48 hrs by coulter counting; conditions: MOLT-4, 48 h, read-out: GI; outline: as §2
RPMI-8226 = experiment: Growth inhibition of human RPMI8226 cells at 10 uM after 48 hrs by coulter counting; conditions: RPMI-8226, 48 h, read-out: GI; outline: as §2
A549 = experiment: Growth inhibition of human A549 cells at 10 uM after 48 hrs by coulter counting; conditions: A549, 48 h, read-out: GI; outline: as §2
EKVX = experiment: Growth inhibition of human EKVX cells at 10 uM after 48 hrs by coulter counting; conditions: read-out: GI; outline: as §2
NCI-H226 = experiment: Growth inhibition of human NCI-H226 cells at 10 uM after 48 hrs by coulter counting; conditions: NCI-H226, 48 h, read-out: GI; outline: as §2
NCI-H23 = experiment: Growth inhibition of human NCI-H23 cells at 10 uM after 48 hrs by coulter counting; conditions: NCI-H23, 48 h, read-out: GI; outline: as §2
[1] = Growth inhibition of human NCI-322M cells at 10 uM after 48 hrs by coulter counting; conditions: read-out: GI; outline: as §2
NCI-H460 = experiment: Growth inhibition of human NCI-H460 cells at 10 uM after 48 hrs by coulter counting; conditions: NCI-H460, 48 h, read-out: GI; outline: as §2
NCI-H522 = experiment: Growth inhibition of human NCI-H522 cells at 10 uM after 48 hrs by coulter counting; conditions: NCI-H522, 48 h, read-out: GI; outline: as §2
HCT-116 = experiment: Growth inhibition of human HCT116 cells at 10 uM after 48 hrs by coulter counting; conditions: HCT-116, 48 h, read-out: GI; outline: as §2
HCC 2998 = experiment: Growth inhibition of human HCC2998 cells at 10 uM after 48 hrs by coulter counting; conditions: HCC 2998, 48 h, read-out: GI; outline: as §2
HT-29 = experiment: Growth inhibition of human HT-29 cells at 10 uM after 48 hrs by coulter counting; conditions: HT-29, 48 h, read-out: GI; outline: as §2
KM12 = experiment: Growth inhibition of human KM12 cells at 10 uM after 48 hrs by coulter counting; conditions: KM12, 48 h, read-out: GI; outline: as §2
SF-268 = experiment: Growth inhibition of human SF268 cells at 10 uM after 48 hrs by coulter counting; conditions: SF-268, 48 h, read-out: GI; outline: as §2
SF-295 = experiment: Growth inhibition of human SF295 cells at 10 uM after 48 hrs by coulter counting; conditions: SF-295, 48 h, read-out: GI; outline: as §2
SNB-19 = experiment: Growth inhibition of human SNB19 cells at 10 uM after 48 hrs by coulter counting; conditions: SNB-19, 48 h, read-out: GI; outline: as §2
SNB-75 = experiment: Growth inhibition of human SNB75 cells at 10 uM after 48 hrs by coulter counting; conditions: SNB-75, 48 h, read-out: GI; outline: as §2
U-251 = experiment: Growth inhibition of human U251 cells at 10 uM after 48 hrs by coulter counting; conditions: U-251, 48 h, read-out: GI; outline: as §1
LOX IMVI = experiment: Growth inhibition of human LOXIMVI cells at 10 uM after 48 hrs by coulter counting; conditions: read-out: GI; outline: as §2
M14 = experiment: Growth inhibition of human M14 cells at 10 uM after 48 hrs by coulter counting; conditions: M14, 48 h, read-out: GI; outline: as §2
MDA-MB-435 = experiment: Growth inhibition of human MDA-MB-435 cells at 10 uM after 48 hrs by coulter counting; conditions: MDA-MB-435, 48 h, read-out: GI; outline: as §2
SK-MEL-2 = experiment: Growth inhibition of human SK-MEL-2 cells at 10 uM after 48 hrs by coulter counting; conditions: SK-MEL-2, 48 h, read-out: GI; outline: as §2
SK-MEL-28 = experiment: Growth inhibition of human SK-MEL-28 cells at 10 uM after 48 hrs by coulter counting; conditions: SK-MEL-28, 48 h, read-out: GI; outline: as §2
SK-MEL-5 = experiment: Growth inhibition of human SK-MEL-5 cells at 10 uM after 48 hrs by coulter counting; conditions: SK-MEL-5, 48 h, read-out: GI; outline: as §2
IGROV-1 = experiment: Growth inhibition of human IGROV1 cells at 10 uM after 48 hrs by coulter counting; conditions: IGROV-1, 48 h, read-out: GI; outline: as §2
OVCAR-4 = experiment: Growth inhibition of human OVCAR4 cells at 10 uM after 48 hrs by coulter counting; conditions: OVCAR-4, 48 h, read-out: GI; outline: as §2
NCI/ADR-RES = experiment: Growth inhibition of human NCI/ADR-RES cells at 10 uM after 48 hrs by coulter counting; conditions: read-out: GI; outline: as §2
A498 = experiment: Growth inhibition of human A498 cells at 10 uM after 48 hrs by coulter counting; conditions: A498, 48 h, read-out: GI; outline: as §2
ACHN = experiment: Growth inhibition of human ACHN cells at 10 uM after 48 hrs by coulter counting; conditions: read-out: GI; outline: as §2
CAKI-1 = experiment: Growth inhibition of human Caki1 cells at 10 uM after 48 hrs by coulter counting; conditions: CAKI-1, 48 h, read-out: GI; outline: as §2
UO-31 = experiment: Growth inhibition of human UO31 cells at 10 uM after 48 hrs by coulter counting; conditions: UO-31, 48 h, read-out: GI; outline: as §1
DU-145 = experiment: Growth inhibition of human DU145 cells at 10 uM after 48 hrs by coulter counting; conditions: DU-145, 48 h, read-out: GI; outline: as §2
MCF7 = experiment: Growth inhibition of human MCF7 cells at 10 uM after 48 hrs by coulter counting; conditions: MCF7, 48 h, read-out: GI; outline: as §2
BT-549 = experiment: Growth inhibition of human BT549 cells at 10 uM after 48 hrs by coulter counting; conditions: BT-549, 48 h, read-out: GI; outline: as §2
T47D = experiment: Growth inhibition of human T47D cells at 10 uM after 48 hrs by coulter counting; conditions: read-out: GI; outline: as §1
HOP-62 = experiment: Growth inhibition of human HOP62 cells at 10 uM after 48 hrs by coulter counting; conditions: HOP-62, 48 h, read-out: GI; outline: as §2

Measured: inhibition of growth at 10 µM

COc1ccc(/C=C2\CCCC3=C2N=C2SC=C(C)N2C3c2ccc(OC)c(OC)c2)cc1OC (stereo not given)
10.5%: NCI-H226
11.4%: EKVX
not listed: HOP-62
> 10%: all other assays above

COc1ccc(/C=C2\CCCC3=C2N=C2SC=CN2C3c2ccc(OC)cc2)cc1 (stereo not given)
11.3%: CAKI-1
18.8%: M14
14.4%: MOLT-4
21.6%: NCI-H226
15.4%: MDA-MB-435 | OVCAR-4
12.5%: EKVX
32%: UO-31
21%: RPMI-8226
17.6%: HCT-116
> 10%: all other assays above

COc1ccc(/C=C2\CCCC3=C2N=C2SC=C(C)N2C3c2ccc(OC)cc2)cc1 (stereo not given)
36%: A498
23.3%: UO-31
12.5%: CAKI-1
13.5%: RPMI-8226
> 10%: all other assays above
